27 compounds from ChEMBL document CHEMBL2380243, “Design and synthesis of 2-N-substituted indazolone derivatives as non-carboxylic acid glycogen synthase activators” (Bioorg Med Chem Lett, 2013) can be followed below.

Data set [1] concerns the target T1, Glycogen [starch] synthase, muscle (Homo sapiens) (UniProt P13807).
T1 sequence (whole entry): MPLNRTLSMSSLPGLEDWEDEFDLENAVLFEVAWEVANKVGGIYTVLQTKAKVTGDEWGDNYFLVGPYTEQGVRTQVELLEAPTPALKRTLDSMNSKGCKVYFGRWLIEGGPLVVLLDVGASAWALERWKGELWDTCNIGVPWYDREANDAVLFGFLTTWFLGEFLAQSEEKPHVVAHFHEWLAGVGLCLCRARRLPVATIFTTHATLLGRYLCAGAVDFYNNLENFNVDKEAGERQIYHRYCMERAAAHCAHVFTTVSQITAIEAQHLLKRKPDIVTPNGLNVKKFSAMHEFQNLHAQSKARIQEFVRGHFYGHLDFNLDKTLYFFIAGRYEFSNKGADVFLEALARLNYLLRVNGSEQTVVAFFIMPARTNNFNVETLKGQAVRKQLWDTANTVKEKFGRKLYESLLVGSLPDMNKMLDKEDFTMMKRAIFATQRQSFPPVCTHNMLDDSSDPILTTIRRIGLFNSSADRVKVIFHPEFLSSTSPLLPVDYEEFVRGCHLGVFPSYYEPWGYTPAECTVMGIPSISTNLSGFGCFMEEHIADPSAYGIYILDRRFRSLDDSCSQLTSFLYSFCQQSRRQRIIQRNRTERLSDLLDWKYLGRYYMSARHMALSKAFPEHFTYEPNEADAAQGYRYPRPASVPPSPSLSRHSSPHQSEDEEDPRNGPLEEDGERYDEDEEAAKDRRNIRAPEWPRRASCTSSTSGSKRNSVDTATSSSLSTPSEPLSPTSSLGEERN
Briefly: Activation of human recombinant muscle GYS1 expressed in insect sf9 cells using glycogen and UDP-glucose as substrates assessed as concentration required to 200% activation by spectrophotometry. In a few lines:
(§1)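 Recombinant human muscle GYS1 (partially purified from sf9 cells) is read in a pyruvate kinase/lactate dehydrogenase-coupled assay at room temperature. Compounds are diluted in 30 mM glycylglycine pH 7.3, 40 mM KCl, 20 mM MgCl2, 9.2% DMSO, ±20 mM glucose-6-phosphate. The substrate mix holds glycogen, UDP-glucose, PEP and NADH, all as solution concentrations. NADH loss is read at 340 nm every 3 min for 15 min. EC50 is half-maximal activation, SC200 is the concentration doubling activity, and dose-response runs are in triplicate.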

For data set [2], the target named is T1, Glycogen [starch] synthase, muscle (Homo sapiens). Briefly: Activation of human recombinant muscle GYS1 expressed in insect sf9 cells using glycogen and UDP-glucose as substrates at 75 uM by spectrophotometry relative to control. A digest of the protocol:
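Same coupled GYS1 assay (sf9-derived human muscle enzyme, PK/LDH coupling, NADH absorbance at 340 nm read every 3 min over 15 min, room temperature). Activation is expressed as fold increase over control at the highest concentration tested.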

For data set [3], the target named is T2, Glycogen [starch] synthase, muscle (Homo sapiens, UniProt P13807).
T2 sequence (P13807 whole entry): T1 sequence (whole entry)
Briefly: Activation of human recombinant muscle GYS1 expressed in insect sf9 cells using glycogen and UDP-glucose as substrates by spectrophotometry. A digest of the protocol: as §1

Data set [4] is described as follows: Cmax in C57 mouse at 10 mg/kg, po. The class given is ADME, organism-based. Details: dose 10 mg/kg, route oral; call rule not given here. As to conditions: in vivo. In a few lines:
(§2)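 C57 mice get a single oral dose of 10 mg/kg as an aqueous suspension in 0.1 M phosphate buffer, pH 7.4, containing 10% PEG 400 by volume. Plasma exposure is measured and reported as Cmax and AUC.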

A short description of data set [5]: AUC in C57 mouse at 10 mg/kg, po. The class given is ADME, organism-based. Details: dose 10 mg/kg, route oral. The conditions noted are these: plasma. A digest of the protocol:
as §2

The test system of a further data set is Mus musculus. Put plainly: Drug metabolism in po dosed C57 mouse assessed as conversion to ortho-aminobenzoic acid in plasma. The class given is ADME, organism-based. As to conditions: in vivo.

As to `COc1cc(F)c(F)cc1-c1ccc(OCc2cccc3c(=O)n(C[C@H](O)CO)[nH]c23)cc1`, the Activity in data set [1] was found to be 0.07 µM. The fold change (FC) in data set [2] worked out at 3.3. Further, in data set [3], the EC50 was found to be 250 nM.
Taken in the same sequence, the figures for `O=c1c2cccc(COc3ccc(-c4cc(F)c(F)cc4Cl)cc3)c2[nH]n1C[C@@H](O)CO` were 0.25 µM, 3.6 and 260 nM.
On the same counts, the results for `Cc1cc(F)c(F)cc1-c1ccc(OCc2cccc3c(=O)n(CC(=O)O)[nH]c23)cc1` are 0.33 µM, 3.7 and 420 nM.
`Cn1[nH]c2c(COc3ccc(-c4cc(F)c(F)cc4F)cc3)cccc2c1=O` displayed a Cmax in data set [4] of 254 ng/mL. Further, the Activity in data set [1] came to 0.49 µM. In data set [5], the AUC was determined as 746 ng·h/mL. Moreover, the fold change (FC) in data set [2] came out at 6.8. The EC50 in data set [3] was 1780 nM.
As to `O=C(O)[C@@H]1CCCN1C(=O)c1ccc(COc2ccc(-c3ccccc3)cc2)o1`, the fold change (FC) in data set [2] came to 5.8. Also, in data set [3], the EC50 was 15100 nM.
Regarding `Cc1cc(F)c(F)cc1-c1ccc(OCc2cccc3c(=O)n(-c4ccc(F)cc4)[nH]c23)cc1`, in data set [1], the Activity was found to be 1.86 µM. Also, in data set [2], the fold change (FC) was 2.5. The EC50 in data set [3] came to 1470 nM.
Consider `O=c1o[nH]c2c(COc3ccc(-c4cc(F)c(F)cc4F)cc3)cccc12`, for which the Drug metabolism result with Mus musculus is reported as “Active”. Also, the Activity in data set [1] is 0.41 µM. For the same compound, the fold change (FC) in data set [2] stood at 4. Moreover, the EC50 in data set [3] was found to be 1000 nM.
`Cc1cc(F)c(F)cc1-c1ccc(OCc2cccc3c(=O)n(C[C@@H](O)CO)[nH]c23)cc1`: the Activity in data set [1] is 0.1 µM. Moreover, the fold change (FC) in data set [2] turned out to be 3. Also, the EC50 in data set [3] amounted to 230 nM.
Regarding `Cc1cc(F)c(F)cc1-c1ccc(OCc2cccc3c(=O)n(C)[nH]c23)cc1`, in data set [1], the Activity stood at 0.13 µM. Moreover, the fold change (FC) in data set [2] stood at 3. In data set [3], the EC50 worked out at 240 nM.
For the compound `O=c1c2cccc(COc3ccc(-c4cc(F)c(F)cc4F)cc3)c2[nH]n1C[C@H](O)CO`, in data set [1], the Activity was 0.41 µM. For the same compound, the fold change (FC) in data set [2] was 3. In addition, the EC50 in data set [3] stood at 580 nM.
Taken in the same sequence, the figures for `O=c1c2cccc(COc3ccc(-c4cc(F)c(F)cc4F)cc3)c2[nH]n1C[C@@H](O)CO` were 0.32 µM, 3.3 and 680 nM.
`O=c1c2cccc(COc3ccc(-c4cc(F)c(F)cc4Cl)cc3)c2[nH]n1C[C@H](O)CO`: in data set [1], the Activity is 0.16 µM. Moreover, the fold change (FC) in data set [2] is 3.5. Moreover, in data set [3], the EC50 is 300 nM.
For the compound `COc1cc(F)c(F)cc1-c1ccc(OCc2cccc3c(=O)n(CC(=O)O)[nH]c23)cc1`, the Activity in data set [1] amounted to 0.06 µM. Also, in data set [2], the fold change (FC) is 3.2. Moreover, in data set [3], the EC50 is 200 nM.
On the same counts, the results for `O=c1c2cccc(COc3ccc(-c4cc(F)c(F)cc4F)cc3)c2[nH]n1-c1cccnc1` are 2.75 µM, 5.8 and 4010 nM.
Take `COc1cc(F)c(F)cc1-c1ccc(OCc2cccc(C(=O)N3CCC[C@H]3C(=O)O)c2)cc1`: the fold change (FC) in data set [2] was determined as 5.4. For the same compound, the EC50 in data set [3] is 140 nM.
As for `O=c1c2cccc(COc3ccc(-c4cc(F)c(F)cc4Cl)cc3)c2[nH]n1-c1cccnc1`, the Activity in data set [1] was found to be 1.14 µM. Further, in data set [2], the fold change (FC) was determined as 6.1. In addition, in data set [3], the EC50 was determined as 1860 nM.
Take `COc1cc(F)c(F)cc1-c1ccc(OCc2cccc(C(=O)N(C)CCO)c2)cc1`: the fold change (FC) in data set [2] amounted to 7.3. In addition, in data set [3], the half-maximal effective concentration (EC50) came to 4100 nM.
As to `COCCn1[nH]c2c(COc3ccc(-c4cc(F)c(F)cc4F)cc3)cccc2c1=O`, the Activity in data set [1] stood at 0.52 µM. In addition, the fold change (FC) in data set [2] was 3. In data set [3], the EC50 came out at 790 nM.
`O=C(O)Cn1[nH]c2c(COc3ccc(-c4cc(F)c(F)cc4F)cc3)cccc2c1=O`: the Activity in data set [1] amounted to 0.69 µM. Besides, the fold change (FC) in data set [2] amounted to 3.6. Besides, the EC50 in data set [3] is 1200 nM.
On to `COc1cc(F)c(F)cc1-c1ccc(OCc2cccc(C(=O)N(C)CC(=O)O)c2)cc1`, for which the fold change (FC) in data set [2] is 6.8. For the same compound, the 50% effective concentration (EC50) in data set [3] was 100 nM.
On the same counts, the results for `COc1cc(F)c(F)cc1-c1ccc(OCc2cccc(C(=O)N(C)CC(O)CO)c2)cc1` (stereo unspecified) are 6.6 and 10300 nM.
With `COc1cc(F)c(F)cc1-c1ccc(OCc2cccc3c(=O)n(-c4ccc(F)cc4)[nH]c23)cc1`, in data set [1], the Activity came out at 2.01 µM. In addition, the fold change (FC) in data set [2] amounted to 2.8. In data set [3], the EC50 amounted to 1370 nM.
For `O=c1c2cccc(COc3ccc(-c4cc(F)c(F)cc4F)cc3)c2[nH]n1CCO`, the Cmax in data set [4] worked out at 1350 ng/mL. The Activity in data set [1] was 0.22 µM. In data set [5], this compound displayed an AUC of 3590 ng·h/mL. Also, the fold change (FC) in data set [2] came to 5.5. In addition, in data set [3], the EC50 amounted to 770 nM.
With `COc1cc(F)c(F)cc1-c1ccc(OCc2cccc3c(=O)n(C)[nH]c23)cc1`, in data set [1], the Activity was found to be 0.07 µM. In addition, the fold change (FC) in data set [2] is 5.4. Further, the EC50 in data set [3] amounted to 320 nM.
Taken in the same sequence, the figures for `COc1cc(F)c(F)cc1-c1ccc(OCc2cccc3c(=O)n(C[C@@H](O)CO)[nH]c23)cc1` were 0.06 µM, 3.1 and 270 nM.
Regarding `Cc1cc(F)c(F)cc1-c1ccc(OCc2cccc3c(=O)n(C[C@H](O)CO)[nH]c23)cc1`, the Activity in data set [1] worked out at 0.11 µM. Also, in data set [2], the fold change (FC) is 3.3. For the same compound, the EC50 in data set [3] is 340 nM.
On the same counts, the results for `COCCn1[nH]c2c(COc3ccc(-c4cc(F)c(F)cc4OC)cc3)cccc2c1=O` are 0.11 µM, 4.4 and 370 nM.
